Source: PubChem BioAssay (SRMLSC)
The entries come from a sample that favours hits as a whole.
Fibroblast inh – blocks proliferation of human lung fibroblasts; LL 47 human lung fibroblast viability, ATP luminescence; active compounds read low; viability, % at 10 µM; 85,000 compounds, 1.1% hits; AID 719;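 active = viability at or below 50% in the single dose screen; inactive = viability above 50%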;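 also: compound exposure lasted 72 h before the ATP readout; 100% = median luminescence of untreated cell-only wells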
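Material: Human LL 47 lung fibroblast cells | Input: 1,150 cells/well | Buffer or medium: IMEM plus 15% FBS | Compound dosing: 0.1% DMSO in all compound wells | Times: Overnight cell rest, 72 h compound treatment at 37 °C | Signal: CellTiter-Glo luminescence measuring cellular ATP | Measure: % viability versus median cells-only luminescence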
H69AR inhibit – growth inhibitors of human H69AR lung tumor cells. 85,000 compounds, 6% hits. viability, % at 10 µM. H69AR lung tumor viability, ATP luminescence, 72 h; active compounds read low;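 active = viability at or below 40%; inactive = viability above 40%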;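 also: multidrug resistant small cell line overexpressing MRP-1 efflux transporter; 100% = mean luminescence of untreated control wells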
HUVEC prolif 384 – human endothelial cell proliferation inhibition; HUVEC proliferation, CellTiter-Glo luminescence, 72 h; active compounds read low; viability, % at 10 µM (by protocol); 86,000 compounds, 1.1% hits;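 active = viability at or below 30%; inactive = viability above 30%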;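 also: 100% = median luminescence of DMSO-only cell control wells on each plate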
PTEN del growth – suppresses growth of cells with PTEN deletion; HCT116 PTEN-null viability, CellTiter-Glo, 60 h; active compounds read low; viability, % at 10 µM; 140,000 compounds, 1.2% hits; AID 827;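 active = viability at or below a set limit, 4 SD under the median of all tested compounds, cut at about 3.7% in these data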;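 also: PTEN knockout HCT116 line with beta catenin targeted HCT116 as companion control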
HCT116 bCat-KO – beta-catenin-lacking colon tumor cell growth suppression | HCT116 beta-catenin knockout viability, CellTiter-Glo, 60 h; active compounds read low | viability, % at 10 µM | 140,000 compounds, 1.5% hits | AID 818;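 active = viability at or under a set limit, the compound median less 4 SD, cut at about 6% in these data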;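 also: 0% = Hyamine 1622 control at 20 µM and 100% = untreated cell control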
Starred values were filed as active, the others as inactive; x = not tested or not shown.

SMILES	Fibroblast inh	H69AR inhibit	HUVEC prolif 384	PTEN del growth	HCT116 bCat-KO
CCOC(=O)N1CCC(c2cc(=O)n3[nH]c(C)c(-c4ccc(F)cc4)c3n2)CC1	83.5	96.4	6.4*	46.5	24.7
CCOc1ccc(-c2nc(N)ncc2-c2ccc(OC)cc2)c(O)c1	x	x	x	87.1	89.1
Cc1ccc(Cn2c(=O)n(CCC(=O)NCc3ccc4c(c3)OCO4)c(=O)c3ccccc32)cc1	102.0	99.5	94.8	90.5	92.5
CCOC(=O)Cc1csc(NC(=O)CSc2nnc(-c3ccncc3)n2Cc2ccco2)n1	105.5	98.4	97.6	x	x
CCN(CC)S(=O)(=O)c1cc([N+](=O)[O-])ccc1NNC(=O)Nc1ccc(Cl)c(Cl)c1	42.8*	2.9*	40.5	1.0*	1.4*
CCC1CCCCN1C(=O)CSc1nc2c([nH]c3ccccc32)c(=O)n1C (centres undefined)	105.3	33.5*	85.4	76.3	88.4
COc1ccccc1C(=O)Nc1cc(Cl)ccc1O	96.3	86.9	86.6	75.2	83.4
COc1ccccc1CC(=O)Nc1ccc(-c2noc(COc3ccc(Br)cc3)n2)cc1	83.1	19.3*	85.9	93.0	93.3
COc1ccc(NS(=O)(=O)c2ccc(NS(=O)(=O)c3ccc(SC)cc3)cc2)c(OC)c1	101.1	55.1	85.0	x	89.7
Cc1[nH]c2ccccc2c1C1=NNC(=Nc2ccc(F)cc2)SC1	x	x	x	17.9	13.6
COc1ccc(NC(=O)CSc2nc3ccccc3c(=O)n2CCC(=O)N2CCCCC2)cc1	97.9	39.6*	79.4	77.7	84.8
FC(F)Oc1ccc(/C=N/NC(=S)Nc2cc(C(F)(F)F)ccc2Cl)cc1	x	x	x	92.2	101.0
O=C(C#Cc1ccccc1)c1ccc([N+](=O)[O-])cc1	19.7*	1.1*	47.4	4.0	6.5
O=[N+]([O-])c1ccc(/C=N/n2cnc3ccccc32)s1	x	x	x	3.0*	2.4*
CCOC(=O)C1=C(CC)NC2=C(C(=O)CCC2)C1c1ccc(OC)c(OC)c1 (centres undefined)	100.6	76.5	95.3	98.2	97.8
Cc1ccc2nc(NC(=O)c3cccc(-c4cc5ccccc5oc4=O)c3)sc2c1	x	x	x	2.2*	3.0*
Cc1cc(C)c2c(=O)n(CC(=O)N3CCC(N4CCCCC4)CC3)sc2n1	76.0	103.0	104.9	1.9*	1.8*
COc1ccc(OC)c(N2C(N)=C(C#N)C(c3ccc(OC)c(O)c3)C3=C2CC(C)(C)CC3=O)c1 (centres undefined)	96.6	15.6*	86.2	x	x
Cc1cc(SCC#N)n2nc(C)c(-c3ccccc3)c2n1	74.3	26.1*	53.0	73.8	81.5
COc1ccc(NS(=O)(=O)c2cc([N+](=O)[O-])ccc2N/N=C\c2c(C)[nH]c3ccccc23)cc1	x	x	x	3.8*	13.9
CSc1nc(-c2ccc(Cl)cc2)nn1S(=O)(=O)c1ccc(Cl)cc1	104.4	84.2	92.2	94.7	91.5
CC(=O)N(c1ccccc1)C(C)c1nc(C#N)c(C#N)nc1C (centres undefined)	x	x	x	57.8	53.7
Cc1nn(C)cc1C(=O)NNC(=S)Nc1ccccc1	x	x	x	106.8	107.7
COc1ccc(NC(=O)NCCCN2CCN(c3cc(C)ccc3C)CC2)cc1	89.9	61.4	73.0	1.4*	1.4*
CC(C)CCn1c(N)c(S(=O)(=O)c2cccs2)c2nc3ccccc3nc21	84.2	39.7*	74.2	22.1	29.6
SMILES	Fibroblast inh	H69AR inhibit	HUVEC prolif 384	PTEN del growth	HCT116 bCat-KO
CCCCCCn1c(SCCC)nc2c1c(=O)[nH]c(=O)n2C	91.0	84.9	58.4	75.3	58.2
O=C(N/N=C/C(Br)=C\c1ccccc1)c1n[nH]c2c1CCC2	51.2	5.3*	22.3*	2.2*	3.9*
Cc1ccc2nc(NC(=O)C3CCCN(S(=O)(=O)c4cccnc4)C3)sc2c1 (centres undefined)	109.5	27.7*	100.5	76.5	80.0
CC(C)CC(NC(=O)OC(C)(C)C)C(=O)NC(C(=O)NC(C)C(N)=O)C(C)C (centres undefined)	93.6	99.5	87.5	102.2	84.9
O=C(c1ccc2c(Cl)c3c(nc2c1)CCCC3)N1CCN(c2ccc(F)cc2)CC1	x	x	x	78.6	81.2
O=C1c2ccccc2-c2nnc(-c3ccccc3)cc21	x	x	x	13.2	14.8
CCN(CC)c1ccc(NC(=O)c2cc(Cl)ccc2OC)cc1	73.9	48.1	30.5	66.6	63.8
CCOC(=O)c1cc2sc(C)cc2n1CC(=O)N1CCOCC1	102.3	102.3	108.0	92.2	94.0
O=C(CSc1nnc(-c2cccs2)n1-c1ccccc1)NCC1CCCO1 (centres undefined)	98.0	92.2	105.5	97.8	93.8
CCCCN(C(=O)CSc1nnc(Nc2ccc(C)c(C)c2)s1)c1c(N)n(Cc2ccccc2)c(=O)[nH]c1=O	x	x	x	76.2	54.9
CC(C)OC(=O)c1nn2c(C(F)(F)F)cc(-c3ccco3)nc2c1Cl	93.2	82.8	90.9	94.4	91.3
CCn1c(Cc2ccc(OC)cc2)nnc1SCC(=O)Nc1cccc(C(=O)OC)c1	48.0*	94.7	96.6	0.6*	0.9*
CN(C)S(=O)(=O)c1cc(C(=O)NCC2CCCO2)c(Cl)cc1Cl (centres undefined)	98.1	95.6	90.3	102.1	114.0
CC(C)Sc1nc(-c2cccs2)nc2c1c(=O)n(C)c(=O)n2C	65.7	18.9*	84.3	x	x
CCC1CCc2c(sc3nc(SCC(=O)NCc4ccco4)n(-c4ccccc4)c(=O)c23)C1 (centres undefined)	64.3	3.0*	37.6	78.9	80.9
O=C(CSc1nc2ccccc2o1)Nc1nc2ccc(Br)cc2s1	x	x	x	102.4	95.8
CCOC(=O)N1CCC(n2c(SCC(=O)NCc3ccccc3)nc3ccccc3c2=O)CC1	90.7	57.5	96.2	63.0	68.2
COc1ccc(OC)c(C(=O)c2ccccc2)c1	96.3	96.7	91.5	95.2	100.5
O=C(CSc1nnc(COc2ccccc2)o1)c1ccccc1	97.5	109.1	102.0	92.5	87.4
Cc1cc(NC(=O)CSc2nc3c(c(=O)n2CCc2ccccc2)SC(C)C3)no1 (centres undefined)	75.4	73.4	83.7	94.6	89.5
CC(C)NC(=O)c1cc(-c2ccc(Br)cc2)on1	105.8	92.5	111.9	88.5	94.1
COc1ccc(Oc2ccccc2/C=N/O)cc1	x	x	x	101.5	110.9
CCOC(=O)c1nn(-c2ccccc2C)c2nc(-c3ccc(Cl)cc3)c(C#N)c(=O)n12	x	x	x	2.1*	1.7*
O=C(c1cccs1)N(C(=O)c1cccs1)c1ccc(Br)cn1	90.8	26.5*	79.4	77.0	72.1
COc1ccc(/C=C/C(=O)c2ccccc2)cc1Cn1nnc2ccccc21	x	x	x	2.8*	2.9*
SMILES	Fibroblast inh	H69AR inhibit	HUVEC prolif 384	PTEN del growth	HCT116 bCat-KO
COc1ccc(C/C(O)=C(\C#N)c2nc3ccccc3s2)cc1	87.2	67.2	81.1	99.3	97.5
COC(=O)c1cccc(N2C(=O)c3cccnc3C2=O)c1	95.0	89.3	94.1	107.1	92.7
CCOC(=O)Cc1cc(=O)n2[nH]c(C)c(-c3ccc(Cl)cc3)c2n1	68.8	16.0*	45.6	29.2	31.1
COc1ccc(-c2nnn(CC(=O)N(CC(=O)NCCC(C)C)Cc3cccs3)n2)cc1OC	101.8	76.8	101.4	77.3	81.8
CCOc1cccc2cc(-c3csc(NC(=O)CCC(=O)N4CCN(C)CC4)n3)c(=O)oc12	66.1	32.8*	77.9	x	x
COc1ccc(/C=N/Nc2ccc([N+](=O)[O-])cc2)cc1Cn1cc([N+](=O)[O-])cn1	92.0	13.7*	47.6	93.3	89.3
CCOc1ccc(C(=O)Nc2ccc(-c3cc4ccccc4oc3=O)c(C)c2)cc1[N+](=O)[O-]	x	x	x	5.0	9.0
CCn1ncc(C2=NOC(C(=O)NCc3ccc(OC)cc3)C2)c1C (centres undefined)	102.8	21.2*	64.2	36.8	36.2
O=C(c1cc(-c2cccs2)nc2ccccc12)N1CCN(S(=O)(=O)c2cccc(F)c2)CC1	102.3	20.8*	82.7	76.4	85.4
